# Experimental data of several laboratories.
# Lines come from different studies, so protocols differ.
# RET: Proto-oncogene tyrosine-protein kinase receptor Ret (RET, Homo sapiens, UniProt P07949)
# RET M918T: Proto-oncogene tyrosine-protein kinase receptor Ret (RET, Homo sapiens, UniProt P07949, M918T)
# RET V804M: Proto-oncogene tyrosine-protein kinase receptor Ret (RET, Homo sapiens, UniProt P07949, V804M)
SMILES,target,test,setting,measurement,value
O=C1NC(=O)N(c2ccccc2)C(=O)C1=CNc1ccc2[nH]c(=O)[nH]c2c1,RET,"enzyme activity, inhibitor, radiometric",0.1 µM,remaining activity,107%
Cn1cncc1[C@](O)(COc1ccc(C#N)cc1-c1ccc(OC(F)(F)F)cc1)c1ccc(C#N)cc1,RET M918T,"cell-free assay, competition with immobilised ligand",1 µM,remaining binding,95%
Cc1nn(C)cc1-c1nc2c(N3CCN(Cc4ccc(Cl)cc4)CC3)c(Cl)cnc2[nH]1,"Proto-oncogene tyrosine-protein kinase receptor Ret (RET, Homo sapiens, UniProt P07949, V804L)","binding, competition with immobilised ligand",1 µM,remaining binding,2.1%
Cn1cc(-c2cc(F)cc(N3CCn4c(cc5c4CCCC5)C3=O)c2CO)cc(Nc2ccc(N3CCN(C4COC4)CC3)cn2)c1=O,RET,"enzyme activity, inhibitor",0.1 µM,inhibition,11%
C#Cc1n[nH]c2c(-c3cn([C@@H](C)c4ccccn4)c(=O)[nH]c3=O)cc(F)cc12,RET V804M,"enzyme activity, inhibitor",0.1 µM,inhibition,-0.3%
Nc1ncc(-c2nc(N3CCOCC3)nc(N3CCOCC3)n2)c(C(F)F)n1,RET V804M,"binding, competition with immobilised ligand",10 µM,remaining binding,73%
C#Cc1n[nH]c2c(-c3cn([C@@H](C)c4ccccc4)c(=O)[nH]c3=O)cc(F)cc12,RET,"enzyme activity, inhibitor",0.1 µM,inhibition,3.2%
O=C(Cn1cc(C=C2C(=O)NC(=O)NC2=O)c2ccccc21)Nc1ccccc1,RET,"enzyme activity, inhibitor, radiometric",0.1 µM,remaining activity,131%
O=c1[nH]c2ccccc2n1C1CCN(Cc2ccc(-c3[nH]c4cc5ncnc5cc4nc3-c3ccccc3)cc2)CC1,RET,cell-free assay,0.5 µM,remaining signal,96.7%
N#CC1(c2ccccn2)CCN(Cc2cc(C(=O)O)c(=O)n3ccccc23)CC1,RET M918T,"cell-free assay, competition with immobilised ligand",1 µM,remaining binding,100%
COc1ncccc1-c1cnn2ccc(N3CCN(C(=O)OC(C)C)CC3)nc12,RET,"binding, competition with immobilised ligand",1 µM,remaining binding,100%
